Test [1] has as its target T1, Alpha-1B adrenergic receptor (Rattus norvegicus, UniProt P15823).
T1 sequence (P15823 whole entry): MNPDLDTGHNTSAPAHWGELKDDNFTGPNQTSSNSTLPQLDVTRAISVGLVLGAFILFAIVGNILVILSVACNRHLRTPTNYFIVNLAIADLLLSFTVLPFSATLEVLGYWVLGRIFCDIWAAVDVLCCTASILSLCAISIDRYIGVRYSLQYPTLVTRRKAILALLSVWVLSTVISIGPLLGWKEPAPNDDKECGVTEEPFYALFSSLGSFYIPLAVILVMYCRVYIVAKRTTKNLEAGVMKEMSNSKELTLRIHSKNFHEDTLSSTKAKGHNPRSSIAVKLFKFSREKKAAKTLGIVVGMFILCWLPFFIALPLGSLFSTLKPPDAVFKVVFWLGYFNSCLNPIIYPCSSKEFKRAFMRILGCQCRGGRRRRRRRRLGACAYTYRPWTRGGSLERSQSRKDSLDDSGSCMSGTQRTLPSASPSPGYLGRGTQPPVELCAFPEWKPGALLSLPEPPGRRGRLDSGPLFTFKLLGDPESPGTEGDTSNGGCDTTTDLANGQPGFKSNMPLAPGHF
In words: Antagonist activity at alpha-1B adrenoreceptor in Sprague-Dawley rat spleen assessed as inhibition of phenylephrine-induced tissue contraction after 30 mins by Schild plot analysis. The following applies: read-out: pA2 (converted). The essentials:
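Spleen from 250−300 g rats in gassed physiological salt solution with desipramine 0.01 μM and propranolol 1 μM. Isometric cumulative phenylephrine curves were run at 30 min intervals, the first discarded and the second taken as control, then a new curve after 30 min antagonist equilibration. pA₂ from Schild plot, at least three antagonist concentrations, each tested 3−5 times.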

The target of test [2] is T2, Alpha-1A adrenergic receptor (Rattus norvegicus, UniProt P43140).
T2 sequence (P43140 whole entry): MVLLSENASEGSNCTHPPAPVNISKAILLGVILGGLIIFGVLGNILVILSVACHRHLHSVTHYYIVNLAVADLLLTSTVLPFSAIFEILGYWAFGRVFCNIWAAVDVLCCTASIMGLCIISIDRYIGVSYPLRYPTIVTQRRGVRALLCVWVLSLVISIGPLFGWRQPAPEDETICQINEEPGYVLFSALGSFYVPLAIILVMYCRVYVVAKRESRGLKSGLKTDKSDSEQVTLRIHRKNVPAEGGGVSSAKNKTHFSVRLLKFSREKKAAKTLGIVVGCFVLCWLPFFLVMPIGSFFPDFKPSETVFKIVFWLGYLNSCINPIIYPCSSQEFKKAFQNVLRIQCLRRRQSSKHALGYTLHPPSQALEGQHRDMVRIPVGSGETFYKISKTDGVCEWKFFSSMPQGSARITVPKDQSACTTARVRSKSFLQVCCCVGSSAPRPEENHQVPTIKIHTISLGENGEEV
In words: Antagonist activity at alpha-1A adrenoreceptor in Sprague-Dawley rat prostate assessed as inhibition of noradrenaline-induced tissue contraction after 30 mins by Schild plot analysis. More on the design: species or system Prostate gland. The following applies: read-out: pA2 (converted). A digest of the protocol: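 Isolated prostatic portion of vas deferens from 200−250 g rats, in gassed (95% O₂/5% CO₂) physiological salt solution at pH 7.4 with desipramine 0.01 μM. Cumulative isotonic (−)-noradrenaline curves were run at 30 min intervals, the first discarded and the second taken as control, then a third after 30 min with antagonist. pA₂ from Schild plot, at least three antagonist concentrations, each tested 3−5 times.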

Test [3] deals with T3, Alpha-1D adrenergic receptor (Rattus norvegicus, UniProt P23944).
T3 sequence (P23944 whole entry): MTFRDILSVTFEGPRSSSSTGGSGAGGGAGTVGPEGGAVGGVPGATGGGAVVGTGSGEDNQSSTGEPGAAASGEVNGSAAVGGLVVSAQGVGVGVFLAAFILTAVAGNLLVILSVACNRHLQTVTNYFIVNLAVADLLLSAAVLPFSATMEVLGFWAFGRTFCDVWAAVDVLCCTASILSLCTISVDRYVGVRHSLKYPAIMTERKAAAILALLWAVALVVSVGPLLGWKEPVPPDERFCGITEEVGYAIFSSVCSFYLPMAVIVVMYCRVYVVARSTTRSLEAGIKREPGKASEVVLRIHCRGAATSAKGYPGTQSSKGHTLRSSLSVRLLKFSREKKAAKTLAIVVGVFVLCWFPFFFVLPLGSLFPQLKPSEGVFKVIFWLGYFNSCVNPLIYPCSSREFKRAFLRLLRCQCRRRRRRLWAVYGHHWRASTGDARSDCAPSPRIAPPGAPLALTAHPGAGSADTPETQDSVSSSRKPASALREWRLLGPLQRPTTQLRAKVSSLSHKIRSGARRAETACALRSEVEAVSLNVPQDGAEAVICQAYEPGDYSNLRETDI
In words: Antagonist activity at alpha-1D adrenoreceptor in Sprague-Dawley rat thoracic aorta assessed as inhibition of noradrenaline-induced tissue contraction after 30 mins by Schild plot analysis. The following applies: read-out: pA2 (converted). A digest of the protocol: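 Endothelium-denuded helicoid aortic strips, about 1.5 cm, with denudation confirmed by absent acetylcholine relaxation. Strips were equilibrated ≥1 h at 1 g tension and cumulative (−)-noradrenaline curves recorded, the first two discarded and the third taken as control; a fourth followed 30 min antagonist equilibration. pA₂ from Schild plot, 3−5 repeats per concentration.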

The target in test [4] is T4, Alpha-1B adrenergic receptor (Homo sapiens, UniProt P35368).
T4 sequence (P35368 whole entry): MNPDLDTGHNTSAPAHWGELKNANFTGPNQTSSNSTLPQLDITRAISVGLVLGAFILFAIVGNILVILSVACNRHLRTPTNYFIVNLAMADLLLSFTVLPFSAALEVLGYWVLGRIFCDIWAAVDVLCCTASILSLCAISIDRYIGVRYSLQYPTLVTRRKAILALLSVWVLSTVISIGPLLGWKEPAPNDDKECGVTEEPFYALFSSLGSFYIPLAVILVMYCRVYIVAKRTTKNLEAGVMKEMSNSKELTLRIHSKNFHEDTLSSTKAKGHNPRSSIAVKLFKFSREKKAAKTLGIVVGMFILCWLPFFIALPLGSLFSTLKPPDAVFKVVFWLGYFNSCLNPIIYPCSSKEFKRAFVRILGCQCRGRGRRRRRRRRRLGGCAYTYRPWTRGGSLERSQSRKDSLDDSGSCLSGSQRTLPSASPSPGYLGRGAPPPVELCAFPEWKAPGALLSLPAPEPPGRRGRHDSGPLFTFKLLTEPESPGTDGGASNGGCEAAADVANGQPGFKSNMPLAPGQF
In words: Displacement of [3H]prazosin from human alpha-1B adrenoreceptor expressed in CHO cells after 30 mins. The format is cell-based. A digest of the protocol: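 Membranes from CHO cells expressing each α₁-AR subtype, incubated 30 min at 25 °C in 50 mM Tris HCl pH 7.7 with 10 μM pargyline and 0.1% ascorbic acid, plus 0.5 nM [³H]prazosin and varying test compound concentrations. Nonspecific binding was defined with 1 μM prazosin.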
Background: Displacement assays read how much labelled ligand stays bound in the presence of the test substance.

A further test is filed under the species Cavia porcellus. In words: Inverse agonist activity at alpha-1 receptor in guinea pig thoracic aorta assessed as inhibition of calcium-induced increase in resting tension at 10 nM relative to control. The test is classed as tissue-based. The essentials:
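Guinea pig thoracic aortic strips in Krebs at 37 °C, equilibrated 1 h at 1 g tension, then given (−)-noradrenaline 1 μM. Internal Ca²⁺ stores were depleted by repeated agonist in Ca²⁺-free Krebs with 0.1 mM EDTA. After 30 min with antagonist at 10 nM, 1.8 mM Ca²⁺ was added. Read-out: % decrease of Ca²⁺-induced increase in resting tension versus no-agent reference.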

This is an account of results in ChEMBL document CHEMBL2417545, “6-methoxy-7-benzofuranoxy and 6-methoxy-7-indolyloxy analogues of 2-[2-(2,6-Dimethoxyphenoxy)ethyl]aminomethyl-1,4-benzodioxane (WB4101):1 discovery of a potent and selective α1D-adrenoceptor antagonist” (J Med Chem, 2013).

The term Ki denotes a dissociation constant, usually derived from enzyme kinetics or from competition with a known ligand. High values mean weaker binding, low ones tighter binding. Usually inhibition stands for how much of the control response was suppressed.

Regarding `COc1ccc2ccoc2c1OCCNC[C@H]1COc2ccccc2O1.Cl`, the Kb in test [1] is 2.09 nM; in test [2], 1.95 nM; in test [3], 0.977 nM. Further, the Ki in test [4] is 28.8 nM. Besides, in the test listed under Cavia porcellus, the inhibition amounted to 0%.
For the compound `COc1ccc2c(c1OCCNC[C@H]1COc3ccccc3O1)OCC2.Cl`, the Kb is 3.24 nM in test [1], 13.2 nM in test [2] and 0.263 nM in test [3]. Moreover, affinity in test [4] was put at a Ki of 21.9 nM. Besides, in the test filed under Cavia porcellus, the inhibition stood at 0%.
For the compound `COc1ccc2c(c1OCCNC[C@H]1COc3ccccc3O1)NCC2.Cl.Cl`, the Kb is 0.832 nM in test [1], 3.63 nM in test [2] and 2.4 nM in test [3]. Besides, the Ki in test [4] was 35.5 nM. The inhibition in the test filed under Cavia porcellus was determined as 100%.
The corresponding values for `COc1ccc2cc[nH]c2c1OCCNC[C@H]1COc2ccccc2O1` are 17 nM, 13.2 nM, 3.02 nM, 490 nM and 25%.
